Measured values from article PMC7531564 (mAbs, 2020).
Where a chain is given by its changes, count along the chain named. Each block holds one molecule with its values, some of them ahead of it.

Experiments:
mouse cancer models = details: cited from earlier work
mRCC CL-19 cell line = details: high expressing ARG2 mRCC CL-19 cell line; cited from earlier work
[1] = biological target: T1, ARG2-C0021158 Fab complex (Homo sapiens, UniProt P78540); test: Isothermal titration calorimetry with ARG2-C0021158 Fab complex; type: binding; details: ARG2 + C0021158 Fab 1:1 mix, 20 µM each
T1 sequence (P78540 23-354): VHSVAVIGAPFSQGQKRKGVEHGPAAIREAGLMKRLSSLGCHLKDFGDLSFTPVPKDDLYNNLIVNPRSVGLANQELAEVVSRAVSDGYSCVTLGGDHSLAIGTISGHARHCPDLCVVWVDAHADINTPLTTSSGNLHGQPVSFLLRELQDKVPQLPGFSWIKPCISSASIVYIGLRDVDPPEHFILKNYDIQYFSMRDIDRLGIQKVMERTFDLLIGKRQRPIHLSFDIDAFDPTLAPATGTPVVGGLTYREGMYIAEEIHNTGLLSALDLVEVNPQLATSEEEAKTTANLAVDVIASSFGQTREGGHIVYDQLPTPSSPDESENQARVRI
Method in brief: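 ITC on a MicroCal VP at 25°C. Recombinant human ARG2 and test Fab were mixed 1:1 at 20 µM each (ARG2 as monomer) and pre-incubated 1 h at 20°C. Boronic acid arginase-inhibitor ligand at 0.50 mM was then titrated in. Isotherms were fitted to a one-site binding model.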

human ARG2 = biological target: T2, human ARG2 (Homo sapiens, UniProt P78540); test: Isothermal titration calorimetry with free ARG2; type: binding; details: KD (ITC), free ARG2 20 µM monomer, 25°C
T2 sequence (P78540 23-354): T1 sequence (P78540 23-354)
Method in brief: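 ITC on a MicroCal VP at 25°C. A 750 µM (0.75 mM) boronic acid arginase-inhibitor ligand was titrated into 20 µM recombinant human ARG2 (monomer concentration). Thermograms were integrated, and isotherms were fitted to a one-site (one-to-one) binding model. Error was taken as a 68.3% confidence interval.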

[2] = tested on: CD3/CD28 co-stimulated T-cells; test: In vitro T-cell proliferation assay; type: cell-based, human; details: ARG2 15 µg/ml; BrdU
Method in brief: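 Human PBMCs were isolated from leukocyte cones by Ficoll gradient, and T cells were enriched by negative selection. 40000 cells/well in RPMI 1640 with 5% human serum albumin were activated with CD3/CD28 (1:40) for 45 min at 37°C, 5% CO2. Antibody titrations in TBS/NaCl were added for 30 min, then recombinant human trimeric ARG2 (15 µg/ml final). Incubation lasted 96 h total, with BrdU added at 78 h and read by ELISA. Data were expressed as % of control, with EC50 from a four-parameter fit.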

[3] = biological target: biotinylated recombinant human ARG2 trimer (human, UniProt P78540, biotin (site not stated))
[4] = biological target: recombinant human Arginase 2 (ARG2) trimer, residues 23-354, C-terminal His6-tag (human, UniProt P78540); test: crystal structure
crystal structure = biological target: the molecule itself; test: crystal structure

Molecule: C[C@H](N)C(=O)N1C[C@H](CCCB(O)O)[C@](N)(C(=O)O)C1 [CB-1158]
tumor growth (mouse cancer models; mouse cancer models): reduces tumor growth

Molecule: N=C(NO)NCC[C@H](N)C(=O)O [nor-NOHA, N^ω-hydroxy-nor-L-arginine]
anti-tumor effect in vivo (mouse cancer models; in vivo mouse models): anti-tumor effects
cell growth (mRCC CL-19 cell line): significantly suppressed cell growth

binding to C0021158-bound ARG2 (ITC) [1]: no interaction
Kd (human ARG2): ~7 µM
Molecule: Cl.N[C@@H](CSCCB(O)O)C(=O)O [BEC, S-(2-Boronoethyl)-L-cysteine hydrochloride]

Molecule: NC(=NCCC[C@H](N)C(=O)O)NO [NHLA, N^G-hydroxy-L-arginine]
restoration of ARG2-inhibited T-cell proliferation [2]: partially restore

Kd [3]: 0.000173 µM
B1: C0021177 (antibody, V domains shown)
VH: EVQLLESGGGLVQPGGSLRLSCAASGFTFRYEVAAWVRQAPGKGLEWVSAISGPAPKGYYADSVKGRFTISRDNSKNTLYLQMNSLRAEDTAVYYCARLRADLGLYMDLWGRGTLVTVSS
VL: QSELTQPPTASAAPGQKVTISCSGSSSNIGNHYVSWYQQLPGTAPKLLIYDTTVLSSGIPDRFSGSKSGTSATLGITGLQTGDEADYYCGTWDELTSNLVFGGGTKLTVL

stoichiometry N [4]: 3 Fab per ARG2 trimer
B2: C0021158 Fab (Fab, V domains shown)
VH: B1 VH with A55I
VL: B1 VL with E3V, T9S, A10V, T52N, T53S, V54E, L55R, S56T, S57A, I59V

B3: recombinant human Arginase 2 (ARG2) trimer, residues 23-354, C-terminal His6-tag (enzyme, UniProt P78540 23-354, looked up)
chain: T1 sequence (P78540 23-354)
stoichiometry N (crystal structure): 3
